Measured values published in ChEMBL document CHEMBL3112520, “Synthesis and biological evaluation of 2,5-di(7-indolyl)-1,3,4-oxadiazoles, and 2- and 7-indolyl 2-(1,3,4-thiadiazolyl)ketones as antimicrobials” (Bioorg Med Chem, 2014).
Activity calls are given as the source filed them. The rule behind the calls is not given here.

What was measured:
[1] = test system: Escherichia coli; assay: Antibacterial activity against Escherichia coli DH5[alpha] assessed as growth inhibition at late exponential phase at 200 uM after 16 hrs; format: functional; conditions: for inhibition of growth at 200 µM: read-out: GI
Method in brief: (§1)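 Compounds were made up as 50 mM DMSO stocks and diluted in LB medium to 200 µM. Cultures were grown at 37 °C with 600 rpm shaking. OD600 was read every 10 min for 16 h, with LB as the blank. Samples were run in triplicate, and growth curves were compared with cells given equal amounts of DMSO.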

[2] = test system: Bacillus subtilis; assay: Antibacterial activity against Bacillus subtilis 168 assessed as growth inhibition at late exponential phase at 200 uM after 16 hrs; format: functional; conditions: for growth inhibition (GI): subsp. subtilis str. 168; for inhibition of growth at 200 µM: subsp. subtilis str. 168, 16 h, read-out: GI; method in brief: as §1
[3] = Inhibition of RNA polymerase-sigma factor (unknown origin) interaction at 15 uM after 1 hr by ELISA
Method in brief: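 ELISA: purified full-length σA (250 nM in PBS) was coated overnight at 4 °C, then blocked with 1% (w/v) BSA in PBS at room temperature. After PBS/Tween-20 washes, rabbit anti-GST (1:2000) and then HRP goat anti-rabbit (1:2000) were each applied for 1 h at room temperature. TMB substrate was added, shaken for 6 min at room temperature, and absorbance read at 600 nm.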

[4] = Solubility of the compound; format: physicochemical

| Compound | inhibition of growth at 200 µM [1] [%] | growth inhibition (GI) [2] | inhibition [3] [%] | inhibition of growth at 200 µM [2] [%] | growth inhibition (GI) [1] | solubility [4] |
| --- | --- | --- | --- | --- | --- | --- |
| COc1cc(OC)c2c(-c3ccc(Br)cc3)c(C(=O)c3nnc(N(C)C)s3)[nH]c2c1 | 16.8 | inactive | 19 |  |  |  |
| COc1cc(OC)c2c(-c3ccc(Cl)cc3)c(C(=O)C(=O)NNC(=S)N(C)C)[nH]c2c1 | 47 |  | 20.4 | 32.5 |  |  |
| COc1cc(OC)c2c(-c3ccc(Br)cc3)c(C(=O)C(=O)NNC(=S)N(C)C)[nH]c2c1 | 70 |  | 20.8 | 69.9 |  |  |
| COc1cc(OC)c2c(-c3ccc(Cl)cc3)c[nH]c2c1-c1nnc(-c2c(OC)cc(OC)c3c(-c4ccc(Cl)cc4)c[nH]c23)o1 |  | inactive | 17.8 |  | inactive |  |
| COc1cc(OC)c2c(-c3ccccc3)c(-c3ccccc3)[nH]c2c1C(=O)C(=O)NNC(=O)C(=O)c1c(OC)cc(OC)c2c(-c3ccccc3)c(-c3ccccc3)[nH]c12 |  |  |  |  |  | ND(Insoluble) |
| COc1cc(OC)c2c(-c3ccccc3)c(-c3ccccc3)[nH]c2c1C(=O)NNC(=O)c1c(OC)cc(OC)c2c(-c3ccccc3)c(-c3ccccc3)[nH]c12 |  |  |  |  |  | ND(Insoluble) |
| COc1cc(OC)c2c(-c3ccccc3)c(-c3ccccc3)[nH]c2c1-c1nnc(-c2nnc(-c3c(OC)cc(OC)c4c(-c5ccccc5)c(-c5ccccc5)[nH]c34)o2)o1 |  |  |  |  |  | ND(Insoluble) |
| COc1cc(OC)c2c(-c3ccc(Br)cc3)c[nH]c2c1-c1nnc(-c2c(OC)cc(OC)c3c(-c4ccc(Br)cc4)c[nH]c23)o1 |  | inactive | 16.8 |  | inactive |  |
| COc1cc(OC)c2c(-c3ccccc3)c(-c3ccccc3)[nH]c2c1C(=O)NNC(=O)C(=O)NNC(=O)c1c(OC)cc(OC)c2c(-c3ccccc3)c(-c3ccccc3)[nH]c12 |  |  |  |  |  | ND(Insoluble) |
| COc1cc(OC)c2c(-c3ccc(Br)cc3)c[nH]c2c1C(=O)NNC(=O)c1c(OC)cc(OC)c2c(-c3ccc(Br)cc3)c[nH]c12 | 37.4 |  | 39.5 | 14.3 |  |  |
| COc1cc(OC)c2c(-c3ccc(Cl)cc3)c(C(=O)c3nnc(N(C)C)s3)[nH]c2c1 | 10.6 | inactive | 17.2 |  |  |  |
| COc1cc(OC)c2c(-c3ccccc3)c(-c3ccccc3)[nH]c2c1-c1nnc(-c2c(OC)cc(OC)c3c(-c4ccccc4)c(-c4ccccc4)[nH]c23)o1 |  |  |  |  |  | ND(Insoluble) |
| COc1cc(OC)c2c(-c3ccc(Cl)cc3)c[nH]c2c1C(=O)NNC(=O)c1c(OC)cc(OC)c2c(-c3ccc(Cl)cc3)c[nH]c12 |  |  | 62.6 | 29.8 | inactive |  |
